Non-standard residues stand in square brackets, D forms with d. No end group written: not given here. Orn = NCCC[C@H](N)C(=O)O
Experiments:
[1] = ΔδCαH-based β-hairpin population and thermodynamic analysis by NMR; format: physicochemical; settings: relative to parent peptide I, 4 °C, pH 3.8; for ΔΔGfold: calculated for each reporter position and averaged
Procedure, shortened: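 NMR samples were prepared in 100 mM acetate buffer, pH 3.8.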

[2] = Far-UV circular dichroism: effects of pH and temperature; format: physicochemical; settings: 4 to 20 to 37 °C, phosphate buffer
Procedure, shortened: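 Far-UV CD spectra of the test peptides were recorded in phosphate buffer (pH 7.0) and in the NMR buffer (100 mM acetate, pH 3.8). A temperature series at 4, 20 and 37 °C was run in phosphate buffer.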

[3] = 4 °C, cited from earlier work
[4] = aqueous buffer pH 3.8, ref 9a (Syud et al.)

Arg-Tyr-Val-Glu-Val-DPro-Gly-Orn-TS+-Ile-Leu-Gln-NH2 [Peptide III]
effect of residue replacement on β-hairpin population (in words) [1]: enhanced β-hairpin population | ΔΔGfold [1]: –0.5 ± 0.4 kcal/mol | effect of temperature on far UV CD (in words) [2]: does not significantly alter

Arg-Tyr-Val-Glu-Val-DPro-Gly-Orn-TO+-Ile-Leu-Gln-NH2 [Peptide II]
effect of residue replacement on β-hairpin population (in words) [1]: little effect on β-hairpin population | ΔΔGfold [1]: +0.1 ± 0.2 kcal/mol

RYVEV[dP]G[Orn]KILQ-NH2 [Peptide I]
effect of temperature on far UV CD (in words) [2]: does not significantly alter | population of the β-hairpin conformation ([3]; aqueous buffer pH 3.8, NMR, ref 9b): ~68% | β-hairpin population at reporter position Ile 10 [3, 4]: 59% | β-hairpin population at reporter position Orn 8 [3, 4]: 65% | β-hairpin population at reporter position Val 3 [3, 4]: 70% | β-hairpin population at reporter position Val 5 [3, 4]: 76%

Arg-Tyr-Val-TS--Val-DPro-Gly-Orn-Lys-Ile-Leu-Gln-NH2 [Peptide IV]
effect of residue replacement on β-hairpin population (in words) [1]: enhanced β-hairpin population | ΔΔGfold [1]: –0.6 ± 0.3 kcal/mol | effect of temperature on far UV CD (in words) [2]: does not significantly alter
